“And” between values parts separate entries of the source, which are not always exact repeats. Equal entries are not always repeated.
Tests used:
[1] = target: T1, Sodium-dependent dopamine transporter (Rattus norvegicus, UniProt P23977); assay: Displacement of [3H]WIN-35428 from dopamine transporter (DAT) in Rat Caudate Putamen; format: tissue-based
How it was run: (§1)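 Ki is the inhibition constant derived for the unlabeled ligand. Values are the mean ± SEM of three experiments run in triplicate. Compounds were tested as HCl salts unless noted, some as fumarate salts. Data were fitted to single-site versus two-site binding models.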

Mus musculus [2] = species on record: Mus musculus; assay: Stimulation of locomotor activity of Mice; format: functional
How it was run: (§2)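 Mice given drug or saline vehicle, with horizontal activity counts recorded in 10 min periods over a 60 min session. Eight mice per dose, doses in µmol/kg. The dose-response used the first 30 min after injection. ED50 is from the dose-response, and the maximal stimulant effect and time course were also assessed.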

Mus musculus [3] = species on record: Mus musculus; assay: Stimulation of locomotor activity of mice; format: functional; how it was run: as §2
Rattus norvegicus [4] = species on record: Rattus norvegicus; assay: Values for substitution for Cocaine in rats Trained to discriminate Cocaine from saline; format: functional
How it was run: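 Read-out is the percentage of responses on the cocaine-appropriate lever, with doses in µmol/kg. Lever selection was counted unreliable below 0.02 responses/s, and a point was dropped if fewer than half of subjects met this rate. Four to six rats per point. ED50 given with 95% confidence limits.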

Rattus norvegicus [5] = species on record: Rattus norvegicus; assay: Compound was evaluated for inhibition of [3H]- dopamine uptake in rat caudate - putamen tissue.; format: functional
How it was run: (§3)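 [3H]dopamine uptake into rat caudate-putamen tissue. IC50 values are the mean ± SEM of three experiments, each run in triplicate. Compounds were tested as HCl salts unless noted, some as fumarate salts.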

Rattus norvegicus [6] = species on record: Rattus norvegicus; assay: Compound was evaluated for inhibition of [3H]- dopamine Uptake in rat caudate - putamen tissue.; format: functional; how it was run: as §3
[7] = target: T1, Sodium-dependent dopamine transporter; assay: Compound was evaluated for its ability to displace [3H]WIN-35428 from dopamine transporter in rat caudate putamen tissue; format: tissue-based
How it was run: as §1, with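 “Rat caudate-putamen tissue, displacing bound [3H]WIN 35,428. Ki” for “Ki”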

T1 sequence (P23977 whole entry): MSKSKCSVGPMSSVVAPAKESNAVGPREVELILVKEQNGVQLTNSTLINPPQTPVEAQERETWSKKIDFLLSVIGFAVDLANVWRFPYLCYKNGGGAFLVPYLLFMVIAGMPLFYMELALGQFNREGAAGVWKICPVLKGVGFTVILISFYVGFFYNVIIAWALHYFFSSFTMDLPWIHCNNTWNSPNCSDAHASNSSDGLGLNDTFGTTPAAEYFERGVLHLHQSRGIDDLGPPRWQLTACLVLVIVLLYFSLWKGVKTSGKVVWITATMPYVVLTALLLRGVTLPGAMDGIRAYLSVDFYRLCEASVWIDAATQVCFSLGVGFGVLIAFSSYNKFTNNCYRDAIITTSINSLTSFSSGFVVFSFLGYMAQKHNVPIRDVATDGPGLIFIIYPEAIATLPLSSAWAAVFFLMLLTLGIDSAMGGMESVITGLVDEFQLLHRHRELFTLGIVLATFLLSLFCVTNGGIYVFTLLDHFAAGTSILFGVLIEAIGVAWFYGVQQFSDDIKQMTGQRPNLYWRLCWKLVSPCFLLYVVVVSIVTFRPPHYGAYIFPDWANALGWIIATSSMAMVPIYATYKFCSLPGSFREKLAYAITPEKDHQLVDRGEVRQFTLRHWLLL

| SMILES | Ki [1] | ED50 (Mus musculus [2]) [µmol/kg] | Max effect (Mus musculus [3]) [Counts 10min-1] | ED50 (Rattus norvegicus [4]) [µmol/kg] | IC50 (Rattus norvegicus [5]) [nM] | IC50 (Rattus norvegicus [6]) [nM] | ED50 (Mus musculus [3]) [µmol/kg] | Ki [7] [nM] |
| --- | --- | --- | --- | --- | --- | --- | --- | --- |
| COC(=O)/C=C/C1C(c2ccccc2)CC2CCC1N2C (stereo not given) | 22 nM | 4.74 | 14996 | 12.8 | 123 | – | – | – |
| COC(=O)CCCCC1C(c2ccccc2)CC2CCC1N2C (stereo not given) | 30 nM | – | – | – | – | 130 | – | – |
| CN1C2CCC1C(CCC(=O)c1ccccc1)C(c1ccccc1)C2 (stereo not given) | 28 nM | – | – | – | – | 47 | – | – |
| CN1C2CCC1C(CCCc1ccccc1)C(c1ccccc1)C2 (stereo not given) | 16 nM | – | – | – | – | 43 | – | – |
| COC(=O)/C=C/CCC1C(c2ccccc2)CC2CCC1N2C (stereo not given) | 20 nM | – | 17327 | 15 | – | 203 | 9.21 | – |
| COC(=O)CCC1C(c2ccccc2)CC2CCC1N2C (stereo not given) | 23 nM | – | – | – | 166 | – | – | – |
| CN1C2CCC1C(CCCO)C(c1ccccc1)C2 (stereo not given) | 11 nM | – | 20820 | 12.9 | – | 64 | 12 | – |
| CN1C2CCC1C(/C=C/CO)C(c1ccccc1)C2 (stereo not given) | – | – | – | – | 159 | – | – | 26 |
| COC(=O)[C@@H]1C2CC[C@H](C[C@@H]1c1ccccc1)N2C (single isomer, unassigned) | 33 nM and 314 nM | – | – | – | – | 373 | – | – |
| COC(=O)[C@H]1[C@@H](OC(=O)c2ccccc2)C[C@@H]2CC[C@H]1N2C [COCAINE] | – | – | 12518 | 8.74 | – | – | 20.8 | – |

Source: ChEMBL document CHEMBL1129968, “Synthesis, dopamine transporter affinity, dopamine uptake inhibition, and locomotor stimulant activity of 2-substituted 3 beta-phenyltropane derivatives” (J Med Chem, 1997)
